In test [1] the test system is Candida albicans. Description: Antimicrobial activity against Candida albicans isolate R after 48 hrs by Etest. It is filed as functional. The method in brief: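 Etest on RPMI 1640 agar with 2% glucose, performed according to the manufacturer's recommendations.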
For test [2], the system named is Candida albicans. In words: Antimicrobial activity against Candida albicans isolate C after 48 hrs by Etest. Format: functional. Put shortly: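 Etest on RPMI 1640 agar with 2% glucose, run per the manufacturer's instructions. Index and control clinical blood isolates were tested in parallel.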

≈ marks a conversion by molar mass, not a printed value.

From ChEMBL document CHEMBL1629654, “Breakthrough Aspergillus fumigatus and Candida albicans double infection during caspofungin treatment: laboratory characteristics and implication for susceptibility testing” (2009) come the findings set out here.

As usually defined, the MIC is the lowest concentration found to suppress growth. A lower MIC goes with a more susceptible organism. `C[C@@H]1[C@H](O)[C@@H](C)/C=C/C=C/C=C/C=C/C=C/C=C/C=C/[C@H](O[C@@H]2O[C@H](C)[C@@H](O)[C@H](N)[C@@H]2O)C[C@@H]2O[C@](O)(C[C@@H](O)C[C@@H](O)[C@H](O)CC[C@@H](O)C[C@@H](O)CC(=O)O[C@H]1C)C[C@H](O)[C@H]2C(=O)O` [AMPHOTERICIN B]: the MIC against Candida albicans [1] was 0.25 µg/mL (≈ 0.271 µM); in the test with Candida albicans [2], 0.125 µg/mL (≈ 0.135 µM).
